Shown are actives, neighbours in structure and some others; about 0.79% of the full set was active somewhere.
hIAP inh: human IAP inhibition; purified IAP, CDP-Star luminescence, 30 min; inhibition, % at 10 µM; hit rate 0.12% among 330,000; P09923;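 active = inhibition reaching a set limit with compound at 10 µM in the primary screen, cut at about 35% in these data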
Target sequence (P09923 whole entry, looked up): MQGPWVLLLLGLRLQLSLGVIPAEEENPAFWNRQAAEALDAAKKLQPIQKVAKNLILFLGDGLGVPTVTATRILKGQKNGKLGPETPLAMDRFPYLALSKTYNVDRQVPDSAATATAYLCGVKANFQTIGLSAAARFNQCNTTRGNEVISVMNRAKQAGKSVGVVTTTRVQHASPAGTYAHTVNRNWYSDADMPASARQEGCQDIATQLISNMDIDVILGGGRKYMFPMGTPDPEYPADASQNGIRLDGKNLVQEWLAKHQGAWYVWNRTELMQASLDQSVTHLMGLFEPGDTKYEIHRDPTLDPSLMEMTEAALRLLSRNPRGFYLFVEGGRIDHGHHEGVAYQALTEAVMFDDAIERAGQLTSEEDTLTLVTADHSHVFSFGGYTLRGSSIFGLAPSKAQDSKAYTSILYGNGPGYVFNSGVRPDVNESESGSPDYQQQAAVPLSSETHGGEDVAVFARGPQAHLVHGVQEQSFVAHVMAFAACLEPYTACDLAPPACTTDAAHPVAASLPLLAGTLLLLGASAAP
hIAP activ: human IAP activation; P09923; activation factor at 10 µM; hit rate 0.16% among 330,000; purified human IAP, CDP-Star luminescence, 30 min; active compounds read high; 1 = vehicle-only enzyme, 0 = enzyme-free background;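 active = activation factor of the enzyme at least 2-fold when tested at 20 µM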
mIAP act: mouse IAP activation. muIAP, CDP-Star luminescence, 30 min; active compounds read high; 1 = vehicle-only enzyme signal, 0 = enzyme-free wells. hit rate 0.24% among 330,000. activation factor at 10 µM;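 active = activation factor of at least 2 at 20 µM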
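also added = chemiluminescent substrate CDP-Star | test system = mouse IAP enzyme | signal = chemiluminescence readout | compound = DMSO-dissolved test compounds | incubation = 30 min at room temperature | benchmarks = DMSO wells, no-enzyme wells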
bIAP inhibitor: intestinal alkaline phosphatase (bovine) inhibition; purified bovine IAP, CDP-star luminescence, 30 min; inhibition, % at 20 µM; 190,000 tested, under 10 active; AID 1019;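 active = over 50% inhibition of intestinal alkaline phosphatase at 20 µM in the single-dose screen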
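System: purified bovine intestinal alkaline phosphatase (IAP) enzyme; Input: IAP diluted 1/65,000,000 in the well; Measured by: CDP-star luminescence signal; Compound dosing: 20 µM single dose; Incubation: 30 min reaction at room temperature.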
mIAP inh: mouse IAP inhibition | purified mouse IAP, CDP-Star luminescence, 30 min | inhibition, % at 10 µM | hit rate 0.2% among 330,000 | AID 2806;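 active = inhibition of at least 40% at 10 µM in the primary screen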
bIAP act: intestinal alkaline phosphatase (bovine) activation. purified bovine IAP, CDP-star luminescence, 30 min; active compounds read high; fold of DMSO-control signal, blank-subtracted. AID 1016. activation factor at 20 µM. hit rate 0.17% among 200,000;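 active = activation factor of 2 or more at 20 µM, a signal rise over negative controls twice the positive control's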
hIAP act conf: human IAP activation confirmation; shares compounds with hIAP activ; purified IAP, CDP-Star luminescence, 30 min; active compounds read low; activation (%Activity, negative = activation), % at 8.3 µM; hit rate 10% among 880;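 active = at least twofold enzyme activation in any of six single-dose repeats, which the averaged readout prints as negative percent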
mIAP inh conf: mouse IAP inhibition confirmation. shares compounds with mIAP inh. purified mouse IAP, CDP-Star luminescence, 30 min. inhibition, % at 10 µM. hit rate 4.7% among 11,000;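 active = inhibition of at least 40% at 10 µM in either of the two replicates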
Large screens that a line does not name were inactive (follow-up assays come after a bar, where shown).

Cc1ccc(C(=O)N(Cc2cccs2)C2CCS(=O)(=O)C2)cc1 (configuration not stated)	hIAP inh 42 (no result: bIAP inhibitor, bIAP act) | hIAP act conf inactive
O=C(Cc1ccc(Br)cc1)Nc1nc2ccccc2[nH]1	none (no result: bIAP inhibitor, bIAP act)
O=c1[nH]c(/C=C\c2ccc(O)c(O)c2)nc(O)c1[N+](=O)[O-]	hIAP inh 43, mIAP inh 48 (no result: bIAP inhibitor, bIAP act) | hIAP act conf inactive | mIAP inh conf 75
COc1cc(/C=C2\N=C3CCCCCN3C2=O)ccc1O	none (no result: bIAP inhibitor)
O=C(Cc1nnc(NC(=O)c2ccccc2)s1)N/N=C\c1ccc(O)c(O)c1	mIAP inh 73 (no result: bIAP inhibitor, bIAP act) | mIAP inh conf 79
CC(C)(Oc1ccc(-c2ccco2)cc1)C(=O)O	none
Cc1ccc(C)c(CN2CCC(CNC(=O)Nc3cccc(Cl)c3C)CC2)c1	mIAP act 5.4 (no result: bIAP inhibitor, bIAP act) | mIAP inh conf inactive
CCOC(=O)C1=C(c2ccccc2)N=c2s/c(=C\c3cccc(O)c3)c(=O)n2C1c1cccs1 (configuration not stated)	none
CCCCNC(=O)NNC(=O)c1ccco1	none
O=c1c(O[C@@H]2O[C@H](CO)[C@H](O)[C@H](O)[C@H]2O)c(-c2ccc(O)c(O)c2)oc2cc(O)cc(O)c12	none (no result: hIAP inh, hIAP activ, mIAP act, mIAP inh)
Cc1ccc(NC(=O)C2CC(=O)Nc3nc4ccccc4n32)c(C)c1 (configuration not stated)	hIAP activ 2.7, mIAP act 3.5 (no result: bIAP inhibitor, bIAP act) | hIAP act conf inactive | mIAP inh conf inactive
CCn1nc(C)c(CN2CCC(C(=O)Nc3cccc(-c4cccc(Cl)c4)c3)CC2)c1C	hIAP activ 8.7, mIAP act 8.2 (no result: bIAP inhibitor, bIAP act) | hIAP act conf inactive | mIAP inh conf inactive
CC(C)c1ccc(NC(=O)C2CC(=O)Nc3nc4ccccc4n32)cc1 (configuration not stated)	hIAP activ 2.4, mIAP act 2.9 (no result: bIAP inhibitor, bIAP act) | hIAP act conf inactive | mIAP inh conf inactive
Nc1c(/C=C2/C=CC(=O)C(O)=C2)c(=O)nc2sc(CC(=O)N3CCCCC3)nn12	hIAP inh 54, mIAP inh 61 (no result: bIAP inhibitor, bIAP act) | hIAP act conf inactive | mIAP inh conf 83
CC(=O)Nc1ccc(Nc2ncnc3c2cnn3-c2ccccc2)cc1	none
Nc1c(/C=C2/C=CC(=O)C(O)=C2)c(=O)nc2sc(CC(=O)N3CCCC3)nn12	hIAP inh 48, mIAP inh 58 (no result: bIAP inhibitor, bIAP act) | hIAP act conf inactive | mIAP inh conf 78
O=C1/C(=C\c2cccc(O)c2O)SC(=S)N1Cc1ccccc1	hIAP inh 45, mIAP inh 41 (no result: bIAP inhibitor, bIAP act) | hIAP act conf inactive | mIAP inh conf 63
O=C(NN1C(=O)CSC1=S)C(=O)NN1C(=O)CSC1=S	hIAP activ 2.5, mIAP inh 89 | hIAP act conf inactive | mIAP inh conf 92
O=C(Nc1cccc(-c2cccc(F)c2)c1)C1CCN(C2CCC2)CC1	hIAP activ 2.2, mIAP act 3.1 (no result: bIAP inhibitor, bIAP act) | hIAP act conf inactive | mIAP inh conf inactive
Cn1cc(CN2CCC(C(=O)Nc3cccc(-c4cccc(F)c4)c3)CC2)cn1	hIAP activ 2.5, mIAP act 2.3 (no result: bIAP inhibitor, bIAP act) | hIAP act conf inactive | mIAP inh conf inactive
O=C(CSc1nnc(CCc2nc3ccccc3[nH]2)n1-c1ccccc1)NCc1ccccc1	none
O=C1CC(c2ccccc2)n2nc(NC(=O)c3ccccc3)nc2N1 (configuration not stated)	none
COc1cc(NC(=O)NCC2CCN(Cc3ccccc3Cl)CC2)cc(OC)c1OC	hIAP activ 2.6, mIAP act 4 (no result: bIAP inhibitor, bIAP act) | hIAP act conf -142 | mIAP inh conf inactive
CC(=O)Nc1ccc(NC(=O)CSc2nnc(-c3cccs3)n2N)cc1	none (no result: bIAP inhibitor, bIAP act)
CNc1nnc(-c2cc3ccccc3oc2=O)s1	hIAP inh 73, mIAP inh 58 (no result: bIAP inhibitor) | hIAP act conf inactive | mIAP inh conf 66
CCn1ncc(CN2CCC(C(=O)Nc3cccc(-c4cccc(F)c4)c3)CC2)c1C	hIAP activ 4, mIAP act 3.5 (no result: bIAP inhibitor, bIAP act) | hIAP act conf inactive | mIAP inh conf inactive
O=C(CNC(=S)NC(=O)c1cccs1)c1ccccc1	none
Cc1cccc(N(C(=O)c2snc(C(N)=O)c2N)C(C(=O)NCC2CCCO2)c2ccc(N(C)C)cc2)c1C (configuration not stated)	none (no result: bIAP inhibitor, bIAP act)
Cc1nn(C(C)C)c(C)c1CN1CCC(C(=O)Nc2cccc(-c3cccc(F)c3)c2)CC1	hIAP activ 11, mIAP act 4.7 (no result: bIAP inhibitor, bIAP act) | hIAP act conf inactive | mIAP inh conf inactive
COc1ccc2[nH]c3c(NCc4ccco4)ncnc3c2c1	none
CC(C)Cn1c(-c2ccccc2)nc(=S)c2c1CCCC2	none
c1ccc(Cn2c(CNc3nc4ccccc4n3CCN3CCCCC3)nc3ccccc32)cc1	none
COc1ccc2nc(SC(C)C(=O)NC3CCCCC3)[nH]c2c1 (configuration not stated)	none (no result: bIAP inhibitor, bIAP act)
Cc1ccc(NC(=O)C2CC(=O)n3c(nc4ccccc43)N2)cc1C (configuration not stated)	hIAP activ 2.1, mIAP act 3.5 (no result: bIAP inhibitor, bIAP act) | hIAP act conf inactive | mIAP inh conf inactive
CCS(=O)(=O)N1CCC(C(=O)Nc2cccc(F)c2)CC1	none (no result: bIAP inhibitor, bIAP act)
Cc1ccc(C2(O)C(=O)c3ccccc3C2=O)c(O)c1C	none (no result: bIAP inhibitor, bIAP act)
CC1C(=O)NN=C1C(=O)N/N=C\c1ccc(O)cc1O (configuration not stated)	hIAP activ 2.5, mIAP inh 65 | hIAP act conf -79 | mIAP inh conf 60
COc1ccc(C(=O)C(C)OC(=O)CCN2C(=O)C3CC=CCC3C2=O)cc1 (configuration not stated)	none (no result: bIAP inhibitor, bIAP act)
COc1ccc(C2CC(c3ccccc3Br)=NN2c2ccc(S(N)(=O)=O)cc2)cc1 (configuration not stated)	none (no result: hIAP inh, hIAP activ, bIAP inhibitor, bIAP act)
O=c1oc2ccccc2c2oc3cc(O)c(O)cc3c12	hIAP inh 70, mIAP inh 58 (no result: bIAP inhibitor, bIAP act) | hIAP act conf inactive | mIAP inh conf 67
N#Cc1c(SCC(=O)Nc2nncs2)sc2c(O)cc(=O)[nH]c12	mIAP inh 57 (no result: bIAP inhibitor, bIAP act) | mIAP inh conf 70
COc1ccc(NC(=O)CCC(=O)c2ccc(Cl)cc2)cn1	none (no result: bIAP inhibitor, bIAP act)
Cc1ccc(NC(=S)NCCC2=CCCCC2)cc1	none
CC[n+]1ccccc1/C=C1\Sc2ccc(C)cc2N1C	none (no result: bIAP inhibitor, bIAP act)
Cc1ccccc1C(=O)NNC(=O)C1CC(=O)N(Cc2ccccc2)C1 (configuration not stated)	none (no result: bIAP inhibitor, bIAP act)
Cc1c(CCOC(=O)CC23CC4CC(CC(C)(C4)C2)C3)sc[n+]1CC(=O)c1ccccc1	none
COc1cc(/C=C(\C#N)C(=O)c2ccc(O)c(O)c2)cc(I)c1O	hIAP inh 51, mIAP inh 83 (no result: bIAP inhibitor, bIAP act) | hIAP act conf inactive | mIAP inh conf 83
CC(NC(=O)CSc1ncccn1)c1ccccc1 (configuration not stated)	hIAP inh 67 | hIAP act conf inactive

From PubChem
